Assay [1] addresses T1, Toll-like receptor 7 (Homo sapiens) (UniProt Q9NYK1).
T1 sequence (whole entry): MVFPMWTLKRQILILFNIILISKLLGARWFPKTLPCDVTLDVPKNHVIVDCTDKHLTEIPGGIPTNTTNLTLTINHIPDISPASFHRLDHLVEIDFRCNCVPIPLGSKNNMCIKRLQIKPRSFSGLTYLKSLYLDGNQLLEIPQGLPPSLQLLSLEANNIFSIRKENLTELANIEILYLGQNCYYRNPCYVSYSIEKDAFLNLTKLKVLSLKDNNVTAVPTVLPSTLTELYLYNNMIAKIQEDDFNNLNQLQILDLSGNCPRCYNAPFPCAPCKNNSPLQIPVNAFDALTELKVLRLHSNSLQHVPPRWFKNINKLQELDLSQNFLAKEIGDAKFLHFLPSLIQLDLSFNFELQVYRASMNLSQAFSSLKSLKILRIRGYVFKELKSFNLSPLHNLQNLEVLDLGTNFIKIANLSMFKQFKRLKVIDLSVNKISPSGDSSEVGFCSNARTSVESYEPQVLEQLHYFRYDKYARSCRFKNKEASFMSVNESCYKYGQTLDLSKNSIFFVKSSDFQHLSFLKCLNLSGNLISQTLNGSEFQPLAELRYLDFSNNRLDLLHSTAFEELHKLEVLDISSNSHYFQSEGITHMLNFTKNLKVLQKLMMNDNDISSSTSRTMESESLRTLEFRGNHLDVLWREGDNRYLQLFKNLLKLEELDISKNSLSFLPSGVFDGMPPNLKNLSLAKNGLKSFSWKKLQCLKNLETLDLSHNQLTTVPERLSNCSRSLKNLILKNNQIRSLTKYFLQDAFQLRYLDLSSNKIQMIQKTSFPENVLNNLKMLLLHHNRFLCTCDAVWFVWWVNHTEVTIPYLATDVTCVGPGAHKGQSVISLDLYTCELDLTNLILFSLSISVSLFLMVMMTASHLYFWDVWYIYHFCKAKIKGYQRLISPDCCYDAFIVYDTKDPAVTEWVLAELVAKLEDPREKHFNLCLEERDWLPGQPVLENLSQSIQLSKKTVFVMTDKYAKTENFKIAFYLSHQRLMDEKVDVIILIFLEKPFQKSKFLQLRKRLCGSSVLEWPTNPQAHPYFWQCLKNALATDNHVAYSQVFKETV
Nature of the assay: Activation of human TLR7 expressed in HEK293XL assessed as fold induction of NF-kappaB activity at 50 ug/ml after 18 hrs by reporter gene assay relative to control. In a few lines: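 HEK293 cells stably expressing human TLR7 or TLR8, transiently transfected with SEAP reporter plasmid; medium replaced, SIMRA compounds added, 18 h incubation. Supernatant SEAP measured by QuantiBlue; expressed as fold increase in NF-κB activity over PBS control. Tabulated data at 50 μg/mL, representative of three independent experiments.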
(In a reporter assay the amount or activity of a reporter protein is the signal.)

For assay [2], the target named is T2, Toll-like receptor 9 (Mus musculus) (UniProt Q9EQU3).
T2 sequence (whole entry): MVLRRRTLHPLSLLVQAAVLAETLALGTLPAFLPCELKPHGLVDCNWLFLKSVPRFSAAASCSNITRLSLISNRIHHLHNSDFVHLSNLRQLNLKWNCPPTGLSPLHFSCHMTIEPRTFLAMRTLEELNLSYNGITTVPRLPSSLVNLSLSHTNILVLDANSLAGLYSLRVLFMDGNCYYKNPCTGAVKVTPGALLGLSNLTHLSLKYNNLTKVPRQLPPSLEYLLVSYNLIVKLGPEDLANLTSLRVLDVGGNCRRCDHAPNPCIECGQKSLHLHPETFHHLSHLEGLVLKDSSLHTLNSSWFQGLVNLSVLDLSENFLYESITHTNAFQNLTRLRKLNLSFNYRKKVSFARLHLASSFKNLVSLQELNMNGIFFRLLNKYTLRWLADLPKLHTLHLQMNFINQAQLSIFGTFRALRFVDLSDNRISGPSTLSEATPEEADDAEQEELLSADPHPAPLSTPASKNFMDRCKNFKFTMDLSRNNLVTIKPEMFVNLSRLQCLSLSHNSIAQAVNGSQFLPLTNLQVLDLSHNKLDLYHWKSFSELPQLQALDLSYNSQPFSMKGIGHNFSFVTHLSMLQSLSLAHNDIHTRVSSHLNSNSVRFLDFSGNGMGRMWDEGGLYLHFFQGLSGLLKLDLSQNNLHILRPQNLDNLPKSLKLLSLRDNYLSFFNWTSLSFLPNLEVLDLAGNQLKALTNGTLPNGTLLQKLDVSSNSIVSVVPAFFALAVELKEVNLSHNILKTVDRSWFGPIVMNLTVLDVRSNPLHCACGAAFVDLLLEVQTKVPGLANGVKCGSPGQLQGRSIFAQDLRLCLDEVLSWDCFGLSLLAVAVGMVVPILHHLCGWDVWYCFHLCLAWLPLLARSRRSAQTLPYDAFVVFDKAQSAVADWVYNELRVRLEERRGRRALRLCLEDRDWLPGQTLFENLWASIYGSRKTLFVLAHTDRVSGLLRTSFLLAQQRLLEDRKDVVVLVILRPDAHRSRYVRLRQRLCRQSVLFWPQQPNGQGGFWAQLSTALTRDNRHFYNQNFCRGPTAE
Nature of the assay: Activation of mouse TLR9 expressed in HEK293 assessed as induction of NF-kappaB activity reporter gene assay. It is filed as cell-based.

In assay [3] the test system is Splenocyte. The experiment in a line: Immunomodulatory activity in C57BL/6 mouse splenocytes bearing TLR7 receptor assessed as IL6 release at 100 ug/ml after 24 hrs by ELISA. It is filed as functional, cell-based. In a few lines:
(§1)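 C57BL/6 splenocytes in RPMI 1640 with 10% FBS, penicillin/streptomycin, 2 mM L-glutamine, plated at 5 × 10^6 cells/mL; compounds in PBS added, 37 °C for 24 h. Supernatant IL-12 and IL-6 by ELISA; representative of three independent experiments.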
(An ELISA detects its analyte on a solid surface through an enzyme-linked reagent.)

Assay [4] concerns Splenocyte. Nature of the assay: Immunomodulatory activity in C57BL/6 mouse splenocytes bearing TLR7 receptor assessed as IL12 release at 100 ug/ml after 24 hrs by ELISA. It is filed as functional, cell-based. The gist of the method:
as §1

Structures are written as SMILES. Active and inactive are the calls of the source. No cut-off for these calls is given here.

For the compound `Nc1ccn([C@@H]2O[C@H](COP(=O)(S)O[C@H]3[C@@H](O)[C@H](n4cnc5c(N)ncnc54)O[C@@H]3CO)[C@@H](OP(=O)(S)OC[C@H]3O[C@@H](n4ccc(=O)[nH]c4=O)[C@H](O)[C@@H]3OP(=O)(S)OC[C@H]3O[C@@H](n4ccc5c(=O)[nH]c(N)nc54)[C@H](O)[C@@H]3OP(=O)(S)OC[C@H]3O[C@@H](n4cnc5c(N)ncnc54)[C@H](O)[C@@H]3OP(=O)(S)OC[C@H]3O[C@@H](n4ccc5c(=O)[nH]c(N)nc54)[C@H](O)[C@@H]3OP(=O)(S)OC[C@H]3O[C@@H](n4cnc5c(N)ncnc54)[C@H](O)[C@@H]3OP(=O)(S)OC[C@H]3O[C@@H](n4ccc5c(=O)[nH]c(N)nc54)[C@H](O)[C@@H]3OP(=O)(S)OC[C@H]3O[C@@H](n4ccc(N)nc4=O)[C@H](O)[C@@H]3OP(=O)(S)OC[C@H]3O[C@@H](n4ccc(=O)[nH]c4=O)[C@H](O)[C@@H]3OP(=O)(S)OC[C@H]3O[C@@H](n4ccc(=O)[nH]c4=O)[C@H](O)[C@@H]3OP(=O)(S)OCC(O)COP(=O)(S)O[C@H]3[C@@H](O)[C@H](n4ccc(=O)[nH]c4=O)O[C@@H]3COP(=O)(S)O[C@H]3[C@@H](O)[C@H](n4ccc(=O)[nH]c4=O)O[C@@H]3COP(=O)(S)O[C@H]3[C@@H](O)[C@H](n4ccc(N)nc4=O)O[C@@H]3COP(=O)(S)O[C@H]3[C@@H](O)[C@H](n4ccc5c(=O)[nH]c(N)nc54)O[C@@H]3COP(=O)(S)O[C@H]3[C@@H](O)[C@H](n4cnc5c(N)ncnc54)O[C@@H]3COP(=O)(S)O[C@H]3[C@@H](O)[C@H](n4ccc5c(=O)[nH]c(N)nc54)O[C@@H]3COP(=O)(S)O[C@H]3[C@@H](O)[C@H](n4cnc5c(N)nc(N)nc54)O[C@@H]3COP(=O)(S)O[C@H]3[C@@H](O)[C@H](n4ccc5c(=O)[nH]c(N)nc54)O[C@@H]3COP(=O)(S)O[C@H]3[C@@H](O)[C@H](n4ccc(=O)[nH]c4=O)O[C@@H]3COP(=O)(S)O[C@H]3[C@@H](O)[C@H](n4ccc(N)nc4=O)O[C@@H]3COP(=O)(S)O[C@H]3[C@@H](O)[C@H](n4cnc5c(N)ncnc54)O[C@@H]3CO)[C@H]2O)c(=O)n1` (stereo partly drawn), the fold change (FC) in assay [1] turned out to be 16.8. Moreover, the outcome in assay [2] was inactive. The outcome with Splenocyte [3] and in the assay on Splenocyte [4] was Active.
On to `Nc1ccn([C@@H]2O[C@H](COP(=O)(S)O[C@H]3[C@@H](O)[C@H](n4cnc5c(N)ncnc54)O[C@@H]3COP(=O)(S)O[C@H]3[C@@H](O)[C@H](n4ccc5c(=O)[nH]c(N)nc54)O[C@@H]3COP(=O)(S)O[C@H]3[C@@H](O)[C@H](n4ccc(=O)[nH]c4=O)O[C@@H]3COP(=O)(S)O[C@H]3[C@@H](O)[C@H](n4ccc(=O)[nH]c4=O)O[C@@H]3COP(=O)(S)O[C@H]3[C@@H](O)[C@H](n4cnc5c(N)ncnc54)O[C@@H]3COP(=O)(S)O[C@H]3[C@@H](O)[C@H](n4cnc5c(N)ncnc54)O[C@@H]3CO)[C@@H](OP(=O)(S)OC[C@H]3O[C@@H](n4ccc5c(=O)[nH]c(N)nc54)[C@H](O)[C@@H]3OP(=O)(S)OC[C@H]3O[C@@H](n4ccc(N)nc4=O)[C@H](O)[C@@H]3OP(=O)(S)OC[C@H]3O[C@@H](n4ccc(=O)[nH]c4=O)[C@H](O)[C@@H]3OP(=O)(S)OC[C@H]3O[C@@H](n4ccc5c(=O)[nH]c(N)nc54)[C@H](O)[C@@H]3OP(=O)(S)OCC(O)COP(=O)(S)O[C@H]3[C@@H](O)[C@H](n4ccc5c(=O)[nH]c(N)nc54)O[C@@H]3COP(=O)(S)O[C@H]3[C@@H](O)[C@H](n4ccc(=O)[nH]c4=O)O[C@@H]3COP(=O)(S)O[C@H]3[C@@H](O)[C@H](n4ccc(N)nc4=O)O[C@@H]3COP(=O)(S)O[C@H]3[C@@H](O)[C@H](n4ccc5c(=O)[nH]c(N)nc54)O[C@@H]3COP(=O)(S)O[C@H]3[C@@H](O)[C@H](n4ccc(N)nc4=O)O[C@@H]3COP(=O)(S)O[C@H]3[C@@H](O)[C@H](n4cnc5c(N)ncnc54)O[C@@H]3COP(=O)(S)O[C@H]3[C@@H](O)[C@H](n4ccc5c(=O)[nH]c(N)nc54)O[C@@H]3COP(=O)(S)O[C@H]3[C@@H](O)[C@H](n4ccc(=O)[nH]c4=O)O[C@@H]3COP(=O)(S)O[C@H]3[C@@H](O)[C@H](n4ccc(=O)[nH]c4=O)O[C@@H]3COP(=O)(S)O[C@H]3[C@@H](O)[C@H](n4cnc5c(N)ncnc54)O[C@@H]3COP(=O)(S)O[C@H]3[C@@H](O)[C@H](n4cnc5c(N)ncnc54)O[C@@H]3CO)[C@H]2O)c(=O)n1` (stereo partly drawn), for which the fold change (FC) in assay [1] worked out at 22.9. Further, the outcome in assay [2] was inactive. For the same compound, the outcome in the assay with Splenocyte [3] and in the assay on Splenocyte [4] was Active.

The record behind these values is ChEMBL document CHEMBL1154352, “Toll-like receptor 7 selective synthetic oligoribonucleotide agonists: synthesis and structure-activity relationship studies” (J Med Chem, 2009).
